≈ marks a conversion by molar mass, not a printed value.

We go through seven molecules from ChEMBL document CHEMBL1148951, “New macrolides from the sponge Chondrosia corticata” (2004).

Common to all, as to assay type: functional
The subject of test [1] is Candida albicans. Description: Antifungal activity against Candida albicans at 2 ug/disk by paper disk method. As to conditions: read-out: IZ. Put shortly:
(§1)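 Paper disk diffusion assay with 2 µg of compound loaded per disk. The read-out is the diameter of the clear zone around the disk.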

The subject of test [2] is K562. Briefly: Cytotoxicity against human K562 cells by MTT assay. As to conditions: read-out: LC50 (the source's name).
Test [3] deals with Aspergillus niger. Description: Antifungal activity against Aspergillus niger at 2 ug/disk by paper disk method. The note with it: read-out: IZ. Put shortly:
as §1

Regarding `COC(CC1OC(=O)CC(O)C/C=C\C(=O)C(C)C(OC)c2coc(n2)-c2coc(n2)-c2coc(n2)/C=C\CCC1C)C(C)CCC(=O)C(C)C(C/C=C/N(C)C=O)OC` (stereo not drawn), the zone of inhibition at 2 µg/disc in test [1] and in test [3] was 10 mm throughout. The CC50 in test [2] came to 0.9 µg/mL (≈ 1.08 µM).

In the case of `COC(CC1OC(=O)CC(O)CCCC(=O)C(C)C(OC)c2coc(n2)-c2coc(n2)-c2coc(n2)/C=C/CCC1C)C(C)CCC(=O)C(C)C(C/C=C/N(C)C=O)OC` (stereo not drawn) [DIHYDROHALICHONDRAMIDE], the results for the zone of inhibition at 2 µg/disc in test [1] and in test [3] were 19 mm and 11 mm, respectively. The CC50 in test [2] amounted to 0.32 µg/mL (≈ 0.381 µM).

`COC(CC1OC(=O)CC(O)C/C=C/C(=O)C(C)C(OC)c2coc(n2)-c2coc(n2)-c2coc(n2)/C=C/CCC1C)C(C)CCC(=O)C(C)C(C/C=C/N(C)C=O)OC` (stereo not drawn) [HALICHONDRAMIDE]: the results for the zone of inhibition at 2 µg/disc in test [1] and in test [3] were 18 mm and 21 mm, respectively. The CC50 in test [2] was 0.19 µg/mL (≈ 0.227 µM).

Take `COC(=O)c1coc(/C=C/CCC(C)C(CC(OC)C(C)CCC(=O)C(C)C(C/C=C/N(C)C=O)OC)OC(=O)CC(O)C/C=C/C(=O)C(C)C(OC)c2coc(C(N)=O)n2)n1` (stereo not drawn) [HALISHIGAMIDE D]: the CC50 in test [2] amounted to 92 µg/mL (≈ 105 µM).

As for `COC(CC1OC(=O)CC(O)CC(O)CC(=O)C(C)C(OC)c2coc(n2)-c2coc(n2)-c2coc(n2)/C=C/CCC1C)C(C)CCC(=O)C(C)C(C/C=C/N(C)C=O)OC` (stereo not drawn) [JASPISAMIDE A], the results for the zone of inhibition at 2 µg/disc in test [1] and in test [3] were 18 mm and 10 mm, respectively. Moreover, the CC50 in test [2] turned out to be 0.31 µg/mL (≈ 0.363 µM).

On to `COC(CC1OC(=O)CC(O)/C=C/CC(=O)C(C)C(OC)c2coc(n2)-c2coc(n2)-c2coc(n2)/C=C/CCC1C)C(C)CCC(=O)C(C)C(C/C=C/N(C)C=O)OC` (stereo not drawn) [NEOHALICHONDRAMIDE], for which the zone of inhibition at 2 µg/disc in test [1] stood at 20 mm; in test [3], 15 mm. Besides, the CC50 in test [2] stood at 0.38 µg/mL (≈ 0.454 µM).

In the case of `COC(=O)c1nc(-c2nc(C(OC)C(C)C(=O)/C=C/CC(O)CC(=O)OC(CC(OC)C(C)CCC(=O)C(C)C(C/C=C/N(C)C=O)OC)C(C)CC/C=C/C(N)=O)co2)co1` (stereo not drawn) [SECOHALICHONDRAMIDE], the zone of inhibition at 2 µg/disc in test [1] was determined as 15 mm. In test [2], the CC50 was more than 500 µg/mL.
